Results published in ChEMBL document CHEMBL1145986, “Dual protein farnesyltransferase-geranylgeranyltransferase-I inhibitors as potential cancer chemotherapeutic agents” (J Med Chem, 2003).

How the values were obtained:
[1] = molecular target: T1, Geranylgeranyl transferase type I (Homo sapiens, UniProt P49354+P53609); assay: Inhibition of Rap1a protein geranylgeranylation in human PSN1 cells; format: functional, cell-based
How it was run: (§1)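 PSN-1 pancreatic carcinoma cells were exposed to inhibitor for 24 h. Lysates were run on SDS-PAGE and Western blotted with antibodies to hDJ2, Rap1a or K-Ras. Unprocessed and prenylated forms were told apart by their different electrophoretic mobility.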

[2] = molecular target: T2, Protein farnesyltransferase (Homo sapiens, UniProt P49354+P49356); assay: Inhibition of hDJ2 protein farnesylation; format: functional; how it was run: as §1
[3] = molecular target: T1, Geranylgeranyl transferase type I; assay: Concentration required to inhibit recombinant human geranylgeranyl transferase type I (GGTase-I) catalyzed incorporation of [3H]GGPP to the C-terminus of human K-Ras.; format: protein-complex assay
How it was run: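 Human GGTase-I transferring [3H]GGPP onto a biotinylated peptide matching the human K-Ras C-terminus. IC50 is the concentration giving 50% inhibition of incorporation. For the GGPP-competition check, IC50 was also determined at 20, 100 and 500 nM GGPP. Data with n > 2 are given as mean ± SEM.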

[4] = molecular target: Protein farnesyl/geranylgeranyl transferase (Homo sapiens, UniProt P49354+P49356+P53609); assay: Inhibition of K-Ras processing, farnesylation and/or geranylgeranylation in human PSN1 cells; format: functional, cell-based; how it was run: as §1
[5] = molecular target: T2, Protein farnesyltransferase; assay: Concentration required to inhibit recombinant human farnesyltransferase (FTase) catalyzed incorporation of [3H]FPP into recombinant Ras-CVIM.; format: protein-complex assay

| SMILES | EC50 [1] [nM] | EC50 [2] [nM] | IC50 [3] [nM] | EC50 [4] [nM] | IC50 [5] [nM] |
| --- | --- | --- | --- | --- | --- |
| CN1CCCC[C@@](CC2CC2)(c2cccc(Oc3cc([C@](C)(N)c4cncn4C)ccc3C#N)c2)C1=O | 87 | 1.5 | 2.1 | 220 | 0.3 |
| CC[C@]1(c2cccc(Oc3cc(Cn4ccnc4)ccc3C#N)c2)CCCCN(C)C1=O |  |  | 25 |  | 5.3 |
| CN1CCCC[C@@H](c2cccc(Oc3cc([C@](C)(N)c4cncn4C)ccc3C#N)c2)C1=O |  |  | 92 |  | 11 |
| CCC1(c2cccc(Oc3cc(C(C)(N)c4cncn4C)ccc3C#N)c2)CCCCN(C)C1=O (stereo unspecified) |  |  | 5.1 |  | 0.38 |
| CCC1(c2cccc(Oc3cc(C(=O)c4cncn4C)ccc3C#N)c2)CCCCN(C)C1=O (stereo unspecified) |  |  | 10000 |  | 1800 |
| CCC1(c2cccc(Oc3cc(Cc4cncn4C)ccc3C#N)c2)CCCCN(C)C1=O (stereo unspecified) |  |  | 10 |  | 0.6 |
| CCC1(c2cccc(Oc3cc(Cn4ccnc4)ccc3C#N)c2)CCCCN(C)C1=O (racemic) |  |  | 7.2 |  | 3 |
| CC[C@@]1(c2cccc(Oc3cc(Cn4ccnc4)ccc3C#N)c2)CCCCN(C)C1=O |  |  | 5.8 |  | 1.4 |
| CCCC[C@@]1(c2cccc(Oc3cc([C@](C)(N)c4cncn4C)ccc3C#N)c2)CCCCN(C)C1=O | 250 | 4 | 1.4 | 320 | 0.12 |
| CN1CCCC[C@@](C)(c2cccc(Oc3cc([C@](C)(N)c4cncn4C)ccc3C#N)c2)C1=O | 3990 | 26 | 30 | 3730 | 0.41 |
| CCC1(c2cccc(Oc3cc(Cn4ccnc4)ccc3C#N)c2)CCCCNC1 (stereo unspecified) |  |  | 280 |  | 100 |
| CC[C@@]1(c2cccc(Oc3cc([C@](C)(N)c4cncn4C)ccc3C#N)c2)CCCCN(C)C1=O | 470 | 2.1 | 3.6 | 340 |  |
| CN1CCCC[C@@](CCC(F)(F)F)(c2cccc(Oc3cc([C@](C)(N)c4cncn4C)ccc3C#N)c2)C1=O | 47 | 3.1 | 2.5 | 207 | 0.19 |
| CC[C@@]1(c2cccc(Oc3cc([C@@](C)(N)c4cncn4C)ccc3C#N)c2)CCCCN(C)C1=O (stereo in doubt) | 140 | 6 | 13 | 230 | 0.36 |
| CN1CCCC[C@@](CCC2CC2)(c2cccc(Oc3cc([C@](C)(N)c4cncn4C)ccc3C#N)c2)C1=O | > 1000 | 11 | 0.81 | 1290 | 0.18 |
| CCC1(c2cccc(Oc3cc(Cn4ccnc4)ccc3C#N)c2)CCCCNC1=O (stereo unspecified) |  |  | 20 |  | 1.3 |
| N#Cc1ccc(Cn2ccnc2)cc1Oc1cccc(C2CCCCNC2=O)c1 (stereo unspecified) |  |  | 1200 |  | 41 |
| CN1CCCCC(c2cccc(Oc3cc(Cn4ccnc4)ccc3C#N)c2)C1=O (stereo unspecified) |  |  | 560 |  | 61 |
| CCC1(c2cccc(Oc3cc(Cc4cnc[nH]4)ccc3C#N)c2)CCCCN(C)C1=O (stereo unspecified) |  |  | 12 |  | 13 |
| CC[C@]1(c2cccc(Oc3cc([C@@](C)(N)c4cncn4C)ccc3C#N)c2)CCCCN(C)C1=O | 3200 | 120 | 54 | 8000 | 7.6 |
| CCC1(c2cccc(Oc3cc(C(O)c4cncn4C)ccc3C#N)c2)CCCCN(C)C1=O (stereo unspecified) |  |  | 17 |  | 2 |
| CCC1(c2cccc(Oc3cc(C(N)c4cncn4C)ccc3C#N)c2)CCCCN(C)C1=O (stereo unspecified) |  |  | 8 |  | 0.19 |
| CC[C@]1(c2cccc(Oc3cc([C@](C)(N)c4cncn4C)ccc3C#N)c2)CCCCN(C)C1=O (stereo in doubt) | 720 | 11 | 4.5 | 1900 | 1.5 |
| CCC1(c2cccc(Oc3cc(Cn4ccnc4)ccc3C#N)c2)CCCCN(C(C)=O)C1 (stereo unspecified) |  |  | 8.9 |  | 1.9 |
| CCC[C@@]1(c2cccc(Oc3cc([C@](C)(N)c4cncn4C)ccc3C#N)c2)CCCCN(C)C1=O | 220 | 0.9 | 2.9 | 100 | 0.46 |
| CCC1(c2cccc(Oc3cc(C(C)(O)c4cncn4C)ccc3C#N)c2)CCCCN(C)C1=O (stereo unspecified) |  |  | 13 |  | 1.2 |
